Sampled rows, rich in hits. Any-hit rate of the full collection: about 1.7%.
TPT1 inhibitor – C. albicans TPT1 enzyme inhibition; recombinant caTPT1, FP RNA substrate dephosphorylation; inhibition, % at 5 µM; 300,000 compounds, 0.81% hits;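 active = inhibition above the mean of all tested compounds plus 3 SD, set per screening campaign, cut at about 24% in these data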;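 also: plate controls were DMSO alone for no effect and ferristatin control at 100 nM for full effect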
CSN deneddyl inh – inhibitors of human CSN-mediated cullin deneddylation; Q92905; Purified CSN, SCF-Nedd8-OG deneddylation, fluorescence polarization; inhibition, % at 12.5 µM; 360,000 compounds, 0.38% hits;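 active = pattern-corrected inhibition above about 35%, with an unprinted fluorescence ratio check between 0.5 and 1.5, limit read from the data, passing the limit was not always enough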;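 also: 0% = enzyme with substrate and 100% = substrate without enzyme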
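Material: human Csn5 produced in HEK293T cells; Input: enzyme 0.24 nM; Reagent: SCFSkp2-Nedd8OG substrate at 10 nM final; Dosing: 12.5 µM compound; Incubation: 90 min reaction at room temperature; Detection: fluorescence polarization of the substrate; Evaluation: % inhibition of substrate cleavage by Csn5; Control set: substrate-only high control, full reaction low control.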
IDE inh – inhibits human insulin-degrading enzyme in HEK cells; AID 434962; FAbetaB cleavage, fluorescence polarization; P14735; 320,000 compounds, 0.41% hits; inhibition, % at 5.59 µM;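 active = percent inhibition above the average of all tested compounds plus 3 SD, set per screening campaign, cut at about 16% in these data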;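 also: IDE supplied by intact live HEK cells; FP after avidin binding of uncleaved biotin substrate so inhibition keeps polarization high; 0% = DMSO wells and 100% = 60 µM reference IDE inhibitor Ii1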
HNF4A DNA FP – change in binding of human HNF4 alpha to DNA; P41235; HNF4a-FITC DNA binding, fluorescence polarization, 1 h; activity change, % at 10 µM; 360,000 compounds, 0.3% hits; in the data active = activity change above about 30%, passing the limit was not always enough
Target sequence (P41235 whole entry, looked up): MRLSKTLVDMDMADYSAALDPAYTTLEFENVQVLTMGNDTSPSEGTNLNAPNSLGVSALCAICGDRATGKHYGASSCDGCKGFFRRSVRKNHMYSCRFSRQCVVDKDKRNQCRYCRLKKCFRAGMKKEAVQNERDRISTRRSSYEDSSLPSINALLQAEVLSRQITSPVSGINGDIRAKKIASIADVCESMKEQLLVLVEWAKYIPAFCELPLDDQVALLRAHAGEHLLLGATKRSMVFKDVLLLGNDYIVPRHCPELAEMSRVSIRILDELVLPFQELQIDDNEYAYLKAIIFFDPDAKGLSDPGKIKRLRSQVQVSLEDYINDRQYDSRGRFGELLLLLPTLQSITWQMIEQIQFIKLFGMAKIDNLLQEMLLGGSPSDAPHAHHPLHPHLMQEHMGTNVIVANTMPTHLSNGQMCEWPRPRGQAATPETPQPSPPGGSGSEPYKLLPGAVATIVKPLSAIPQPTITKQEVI
Tb MetRS inh – Trypanosoma brucei MetRS inhibition | purified T. brucei MetRS, ATP depletion, Kinase-Glo luminescence | 360,000 compounds, 0.4% hits | inhibition, % at 11.9 µM | AID 624268;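 active = inhibition above a per-plate cutoff of the control wells' mean inhibition plus 3 SD, cut at about 5.5% in these data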;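 also: 0% = DMSO wells median and 100% = median of wells with control inhibitor compound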
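Test system: purified T. brucei MetRS enzyme. Also added: ATP, methionine and E. coli bulk tRNA substrates. Compound: 11.9 µM single point. Schedule: 15 min enzyme-compound preincubation, 2 h reaction, 10 min detection, 25 °C. Signal: luciferase luminescence of residual ATP, Kinase-Glo. Evaluation: percent inhibition versus plate control medians. Controls: DMSO wells, low control.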
IDE cell activ – IDE (human) activation, cell-based; activation, % at 5.96 µM; AID 493087; P14735; 340,000 compounds, 0.073% hits; HEK cells, FAbeta-B cleavage, fluorescence polarization; 0% vehicle, 100% cell-free pure enzyme wells;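 active = activation above the mean of all tested compounds plus 3 SD, set per screening campaign, cut at about 17% in these data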
TPT1 inh confirm – confirmation of Candida albicans TPT1 inhibitors. shares compounds with TPT1 inhibitor. recombinant caTPT1, fluorescence polarization, RNase T1 coupled. inhibition, % at 5 µM. 2,400 compounds, 74% hits. AID 2149;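 active = inhibition above the primary screen limit, the mean inhibition of all tested compounds plus 3 SD, cut at about 25% in these data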
RNase T1 inh – RNase T1 inhibition in TPT1 counter-screen. AID 2153. RNase T1 cleavage, fluorescence polarization, 1536-well. inhibition, % at 5 µM. shares compounds with TPT1 inhibitor. 2,400 compounds, 83% hits;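 active = inhibition above the solvent-only control well mean plus 3 SD, limit set per screening run, cut at about 23% in these data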;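 also: plate controls were DMSO wells with enzyme for no effect and wells without RNase T1 for full effect; inhibitors block cleavage so intact labeled substrate keeps polarization high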
Target sequence (P00651 whole entry, looked up): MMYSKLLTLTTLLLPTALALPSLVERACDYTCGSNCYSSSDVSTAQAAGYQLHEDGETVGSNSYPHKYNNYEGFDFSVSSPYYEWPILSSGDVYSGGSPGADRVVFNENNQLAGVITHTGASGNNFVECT
The depositor's hits bear a star; . = not tested or not shown.

SMILES	TPT1 inhibitor	CSN deneddyl inh	IDE inh	HNF4A DNA FP	Tb MetRS inh	IDE cell activ	TPT1 inh confirm	RNase T1 inh
COc1cc(OC)cc(C(C(=O)NCc2ccccc2)N(Cc2ccco2)C(=O)c2ccno2)c1 (stereo not given)	41.9*	16.6	-0.5	10.8	-1.6	1.4	16.0	25.0*
CCCCOc1ccc(N(CC(=O)NC2CCCCC2)C(=O)c2snc(C(N)=O)c2N)cc1	-1.7	-5.5	4.4	-1.0	-0.7	-2.1	.	.
Cc1ccc2c(-c3csc(N)n3)c[nH]c2c1	26.2*	.	7.8	.	.	.	14.6	26.6*
O=C(O)C(Cc1ccccc1)N1C(=O)/C(=C/C=C/c2ccco2)SC1=S (stereo not given)	.	77.0	.	-34.2	0.6	-12.1	.	.
CSc1ncccc1C(=O)Nc1cccc(S(=O)(=O)N(C)c2ccccc2)c1	.	1.4	-1.1	0.6	-0.3	-1.8	.	.
N#Cc1ccc(-c2ccccc2)nc1SCC(=O)c1cccc(Cl)c1	45.0*	3.5	1.1	3.9	-0.6	4.3	27.4*	36.0*
CCCCCCCCN1CC(Cc2cc3ccccc3c3ccccc23)N(c2ccccc2)c2ccccc2C1=O (stereo not given)	.	-2.0	.	-0.7	-0.5	.	.	.
C(=N\Nc1nc(-c2ccccc2)cs1)/c1ccncc1	-2.8	-3.3	-7.0	6.7	0.4	-6.7	.	.
Cc1ccc(C(C)C)c(OCC(O)CN2CCc3ccccc3C2)c1 (stereo not given)	-1.8	2.5	-1.8	-3.4	-0.6	-3.2	.	.
CCN1C(=S)SC(=O)C1=C1C=C(C)N(CCO)C(C)=C1	37.8*	-5.0	12.7	0.1	-0.1	-9.8	52.6*	62.3*
Cn1cc(CNCc2ccccc2OCC(O)CN2CCc3ccccc3C2)cn1 (stereo not given)	26.4*	-5.8	2.9	3.4	-0.1	0.7	9.4	11.5
Cn1c(C(=O)NC2CCCCC2)cc2c(=O)n(C)c3ccccc3c21	66.5*	2.5	-0.6	2.0	-0.2	-7.0	1.9	0.7
Cc1nnc(-c2cccc(Br)c2)c2cn(-c3cccc(Br)c3)nc12	47.4*	-23.5	7.1	125.4	-0.7	1.1	79.3*	84.1*
Cc1cc(C=C2C(=O)c3ccccc3C2=O)c(C)n1-c1ccccc1	20.3	5.7	-1.5	-34.9	-0.5	-8.7	.	.
COCCCn1c2nc3ccccc3nc2c2c(=O)n(-c3ccccc3OC)cnc21	1.4	0.0	0.2	-4.6	-1.9	-0.1	.	.
N#Cc1c(N)n(CCNC(=O)c2ccc(Cl)cc2)c2nc3ccccc3nc12	26.5*	3.2	0.8	6.2	-1.0	6.0	23.9	29.9*
O=C(O)c1cccc2c1C(=O)c1ccccc1-2	-0.2	1.6	-3.9	-5.3	-1.0	3.4	.	.
CCOC(=O)c1ccc2c(c1)nc(SCC(=O)c1cc3ccccc3o1)n2CC	33.1*	2.7	2.1	3.8	0.2	1.1	14.6	24.3*
CC(C)(C)C(=O)NC(=S)NNC(=O)c1sc2ccccc2c1Cl	27.1*	-4.3	5.5	-0.4	0.1	-1.2	0.4	1.2
Cc1cc(-c2cccs2)c2c(N)c(C(=O)c3ccc4c(c3)OCO4)sc2n1	36.5*	15.4	5.2	32.9	-1.0	-0.5	57.5*	67.3*
NNc1nc(-c2ccccc2Cl)nc2ccccc12	31.1*	4.8	1.4	1.4	0.5	0.3	20.2	33.1*
Cn1cccc1/C=C1\SC(=S)N(NC(=O)c2ccccc2)C1=O	88.5*	33.9	11.2	86.5*	-3.9	-5.8	91.2*	111.4*
Cc1cc(C)c2nc(NNC(=O)c3cc(=O)c4ccccc4o3)sc2c1	24.9*	9.6	2.4	11.7	-0.3	-0.2	27.1*	40.8*
Cn1cccc1-c1nc2ccccc2[nH]1	-2.2	1.2	7.3	-3.1	-0.3	8.4	.	.
O=[N+]([O-])c1ccc(-c2ccc(/C=N/Nc3nc(NCc4ccccc4)nc(N4CCOCC4)n3)o2)cc1	87.1*	25.4	3.1	35.5	-0.7	-0.8	89.2*	92.7*
SMILES	TPT1 inhibitor	CSN deneddyl inh	IDE inh	HNF4A DNA FP	Tb MetRS inh	IDE cell activ	TPT1 inh confirm	RNase T1 inh
O=C(Nc1ccc(N2CCOCC2)cc1)c1csc([C@@H]2O[C@H](CO)[C@H](O)[C@H](O)[C@H]2O)n1	.	-9.8	.	-0.5	0.4	.	.	.
O=C(NC(=O)c1ccccc1)C1=C(N2CCCC2)COC1=O	.	1.8	-5.4	2.8	-0.3	2.6	.	.
Cc1ccc(N=C2NC(=O)/C(=C/c3cccs3)S2)cc1C	30.4*	32.6	6.7	34.1	0.3	-3.1	46.1*	59.2*
N=c1oc2cc(O)ccc2cc1C(=O)Nc1ccccn1	29.0*	.	0.2	.	.	.	-19.0	-5.9
CCCCNc1cc(NC(C)=O)cc2cc(OC)c(OC)cc12	69.5*	19.1	2.5	15.9	-0.7	-0.1	60.8*	72.9*
CC(=O)N1CCc2c(sc(NC(=O)c3cccc(N4C(=O)CCC4=O)c3)c2C(N)=O)C1	33.2*	24.9	4.6	33.6	-0.1	1.0	40.5*	55.5*
Cn1cccc1C(=O)/C(C#N)=C/c1ccc(F)cc1	52.8*	28.8	4.7	20.6	-0.1	-11.3	79.7*	95.6*
NS(=O)(=O)c1ccc(CNC(=O)c2sccc2-c2ccccc2)cc1	-2.2	-1.1	-1.9	2.7	-0.3	4.8	.	.
O=[N+]([O-])c1ccc(N/N=C/c2ccccc2)c(F)c1	27.1*	2.7	13.8	11.6	0.6	-14.5	43.5*	54.4*
CC1=Nc2ccc(C)cc2/C1=C/c1c(N)n2nc(CC(=O)N3CCOCC3)sc2nc1=O	35.1*	13.7	2.6	10.2	1.0	0.7	23.7	36.3*
O=c1cc(CN2CCN(Cc3ccc(F)cc3)C(CCO)C2)[nH]c2ccccc12 (stereo not given)	0.0	-3.7	3.6	-5.5	-0.8	5.0	.	.
COC(=O)c1cccc(CSc2nc(-c3ccccc3)c(C#N)c(=O)[nH]2)c1	80.6*	1.4	-2.1	1.1	-0.6	3.0	5.8	8.7
C=CCn1cc(C(=O)OCC)c(=O)c2cc(F)c(F)cc21	-3.0	-3.7	1.7	1.3	-0.4	.	.	.
COc1ccc(-n2cnnc2SCC(=O)Nc2cccnc2Cl)cc1	-0.8	0.0	-0.5	-1.3	-0.6	-0.9	.	.
COc1ccc(/C=C(\C#N)C(=O)c2cccn2C)cc1	1.9	-0.3	6.2	-5.0	-1.2	3.0	.	.
